Test results as given in ChEMBL document CHEMBL1140405, “6-Acylamino-2-aminoquinolines as potent melanin-concentrating hormone 1 receptor antagonists. Identification, structure-activity relationship, and investigation of binding mode” (J Med Chem, 2005).
Converted amounts (≈) assume the structure as drawn. “And” between values parts separate entries of the source, which are not always exact repeats. Equal values may be shown once.

Legend:
[1] = target: T1, Adrenergic receptor alpha-2 (Homo sapiens, UniProt P08913+P18825+P18089); experiment: Inhibitory concentration against alpha-2 adrenergic receptor; assay type: protein assay
T1 sequence (P08913 whole entry): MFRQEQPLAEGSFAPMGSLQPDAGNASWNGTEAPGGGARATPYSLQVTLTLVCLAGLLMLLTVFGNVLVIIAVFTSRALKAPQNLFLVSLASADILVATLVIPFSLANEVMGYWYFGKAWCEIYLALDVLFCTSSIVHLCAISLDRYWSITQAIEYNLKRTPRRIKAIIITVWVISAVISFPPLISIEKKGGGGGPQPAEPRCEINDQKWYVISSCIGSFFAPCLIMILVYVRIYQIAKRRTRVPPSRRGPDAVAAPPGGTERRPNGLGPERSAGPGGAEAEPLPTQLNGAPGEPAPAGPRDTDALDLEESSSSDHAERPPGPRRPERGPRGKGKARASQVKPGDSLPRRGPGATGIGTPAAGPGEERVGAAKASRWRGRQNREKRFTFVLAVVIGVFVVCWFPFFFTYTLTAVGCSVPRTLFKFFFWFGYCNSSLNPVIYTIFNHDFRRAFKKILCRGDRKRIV
T1 sequence (P18825 whole entry): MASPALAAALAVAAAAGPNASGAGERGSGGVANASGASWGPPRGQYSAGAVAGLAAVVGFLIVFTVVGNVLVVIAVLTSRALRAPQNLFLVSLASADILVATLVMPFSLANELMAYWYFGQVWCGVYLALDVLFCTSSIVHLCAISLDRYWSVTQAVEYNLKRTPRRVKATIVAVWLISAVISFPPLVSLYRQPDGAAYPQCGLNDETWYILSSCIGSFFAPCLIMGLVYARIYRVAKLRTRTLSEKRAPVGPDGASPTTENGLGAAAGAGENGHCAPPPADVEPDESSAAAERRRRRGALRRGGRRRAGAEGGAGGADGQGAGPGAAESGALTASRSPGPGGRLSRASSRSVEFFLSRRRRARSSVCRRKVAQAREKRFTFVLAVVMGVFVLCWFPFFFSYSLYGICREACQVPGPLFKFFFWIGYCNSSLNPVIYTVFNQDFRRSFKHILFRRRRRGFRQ
T1 sequence (P18089 whole entry): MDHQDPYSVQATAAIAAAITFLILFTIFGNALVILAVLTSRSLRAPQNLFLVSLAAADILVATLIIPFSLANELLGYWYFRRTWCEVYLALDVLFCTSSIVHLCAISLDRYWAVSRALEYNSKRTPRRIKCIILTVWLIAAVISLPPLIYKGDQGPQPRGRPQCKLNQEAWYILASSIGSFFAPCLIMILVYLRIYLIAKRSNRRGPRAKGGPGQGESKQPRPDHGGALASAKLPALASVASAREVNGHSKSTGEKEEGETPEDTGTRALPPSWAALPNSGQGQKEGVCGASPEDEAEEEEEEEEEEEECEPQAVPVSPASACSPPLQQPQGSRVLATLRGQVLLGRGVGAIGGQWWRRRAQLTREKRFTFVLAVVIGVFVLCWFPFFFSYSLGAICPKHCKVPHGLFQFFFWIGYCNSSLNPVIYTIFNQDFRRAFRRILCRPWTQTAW

[2] = target: T2, Muscarinic acetylcholine receptor M1 (Homo sapiens, UniProt P11229); experiment: Inhibitory concentration against muscarinic acetylcholine receptor M1
T2 sequence (P11229 whole entry): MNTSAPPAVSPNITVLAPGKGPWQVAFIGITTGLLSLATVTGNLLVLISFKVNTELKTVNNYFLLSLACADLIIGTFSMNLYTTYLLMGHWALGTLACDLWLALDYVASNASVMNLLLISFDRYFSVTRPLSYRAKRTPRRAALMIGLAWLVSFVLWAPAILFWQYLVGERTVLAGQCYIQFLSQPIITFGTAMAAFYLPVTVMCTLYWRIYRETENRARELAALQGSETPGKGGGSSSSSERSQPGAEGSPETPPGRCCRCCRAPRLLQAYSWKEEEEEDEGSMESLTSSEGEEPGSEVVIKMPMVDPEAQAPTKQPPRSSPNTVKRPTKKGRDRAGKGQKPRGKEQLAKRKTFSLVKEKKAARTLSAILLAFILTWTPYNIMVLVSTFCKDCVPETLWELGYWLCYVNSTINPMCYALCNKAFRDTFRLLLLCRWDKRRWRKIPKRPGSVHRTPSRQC

[3] = target: T3, 5-hydroxytryptamine receptor 2C (Homo sapiens, UniProt P28335); experiment: Inhibitory concentration against human 5-hydroxytryptamine 2C receptor expressed in CHO-K1 cells using [3H]mesulergine; assay type: cell-based
T3 sequence (P28335 whole entry): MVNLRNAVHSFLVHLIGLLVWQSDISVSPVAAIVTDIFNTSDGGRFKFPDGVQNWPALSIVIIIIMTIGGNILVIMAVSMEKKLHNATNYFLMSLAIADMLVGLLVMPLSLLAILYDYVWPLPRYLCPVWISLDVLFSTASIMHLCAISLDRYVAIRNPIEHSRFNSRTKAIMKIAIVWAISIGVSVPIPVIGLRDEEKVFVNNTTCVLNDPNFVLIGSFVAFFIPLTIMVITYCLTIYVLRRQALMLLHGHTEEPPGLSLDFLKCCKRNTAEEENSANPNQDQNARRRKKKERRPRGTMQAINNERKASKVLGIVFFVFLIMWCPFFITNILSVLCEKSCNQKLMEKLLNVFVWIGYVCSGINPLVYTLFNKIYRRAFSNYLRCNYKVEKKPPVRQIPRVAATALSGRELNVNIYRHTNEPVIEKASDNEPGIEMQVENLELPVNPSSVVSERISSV
Method in brief: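 SPA competition binding on purchased membranes from CHO-K1 cells expressing h5-HT2c (4 μg/well), with YSi-WGA beads (0.4 mg/well) and [3H]mesulergine tracer, across various test-compound concentrations. Buffer is 50 mM Tris pH 7.7, 50 mM MgCl2 and 0.1% pargyline. Nonspecific binding uses 1 μM cold mesulergine. IC50 is taken by nonlinear regression.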

[4] = target: Sodium-dependent dopamine transporter (Homo sapiens, UniProt Q01959); experiment: Inhibitory concentration against dopamine transporter
Sequence of Sodium-dependent dopamine transporter (Q01959 whole entry): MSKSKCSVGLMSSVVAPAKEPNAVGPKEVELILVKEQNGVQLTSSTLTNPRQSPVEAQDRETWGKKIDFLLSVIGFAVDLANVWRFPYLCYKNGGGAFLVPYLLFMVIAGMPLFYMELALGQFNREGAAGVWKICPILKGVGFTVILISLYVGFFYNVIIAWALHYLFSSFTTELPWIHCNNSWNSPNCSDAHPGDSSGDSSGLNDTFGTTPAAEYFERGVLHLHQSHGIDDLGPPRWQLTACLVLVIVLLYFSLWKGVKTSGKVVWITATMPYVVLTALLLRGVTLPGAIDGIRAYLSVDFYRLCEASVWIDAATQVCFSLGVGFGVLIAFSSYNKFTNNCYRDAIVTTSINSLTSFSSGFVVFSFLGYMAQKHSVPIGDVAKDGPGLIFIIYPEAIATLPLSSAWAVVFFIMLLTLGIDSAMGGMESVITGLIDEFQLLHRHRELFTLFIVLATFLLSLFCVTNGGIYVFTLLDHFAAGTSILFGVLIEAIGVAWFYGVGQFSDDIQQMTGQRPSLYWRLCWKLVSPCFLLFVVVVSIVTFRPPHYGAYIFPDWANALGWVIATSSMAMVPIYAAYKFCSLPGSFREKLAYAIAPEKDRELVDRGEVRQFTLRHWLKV

[5] = target: D(1A) dopamine receptor (Homo sapiens, UniProt P21728); experiment: Inhibitory concentration against dopamine receptor D1
Sequence of D(1A) dopamine receptor (P21728 whole entry): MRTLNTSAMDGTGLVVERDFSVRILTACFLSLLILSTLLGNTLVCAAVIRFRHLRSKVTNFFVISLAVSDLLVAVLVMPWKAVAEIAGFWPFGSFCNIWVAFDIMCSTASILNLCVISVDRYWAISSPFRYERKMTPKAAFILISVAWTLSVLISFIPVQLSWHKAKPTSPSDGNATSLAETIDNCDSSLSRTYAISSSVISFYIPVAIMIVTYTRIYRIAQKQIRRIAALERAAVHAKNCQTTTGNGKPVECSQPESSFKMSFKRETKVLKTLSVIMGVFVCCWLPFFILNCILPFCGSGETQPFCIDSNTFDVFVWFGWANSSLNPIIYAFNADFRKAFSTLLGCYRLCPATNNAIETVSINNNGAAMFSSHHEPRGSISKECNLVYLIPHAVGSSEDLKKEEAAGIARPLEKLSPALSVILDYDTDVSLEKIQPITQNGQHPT

[6] = target: Histamine H2 receptor (Homo sapiens, UniProt P25021); experiment: Inhibitory concentration against histamine H2 receptor
Sequence of Histamine H2 receptor (P25021 whole entry): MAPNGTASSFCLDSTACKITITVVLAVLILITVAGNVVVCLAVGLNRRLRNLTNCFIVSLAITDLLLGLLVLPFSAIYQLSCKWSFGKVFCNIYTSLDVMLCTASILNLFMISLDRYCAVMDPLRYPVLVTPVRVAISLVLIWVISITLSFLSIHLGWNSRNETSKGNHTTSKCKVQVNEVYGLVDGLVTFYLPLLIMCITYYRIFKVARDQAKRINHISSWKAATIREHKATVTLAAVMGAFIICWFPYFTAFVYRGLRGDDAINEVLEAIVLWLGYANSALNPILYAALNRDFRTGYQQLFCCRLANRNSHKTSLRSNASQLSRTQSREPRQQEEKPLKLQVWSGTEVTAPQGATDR

[7] = target: Melanin-concentrating hormone receptor 2 (Homo sapiens, UniProt Q969V1); experiment: Displacement of 30 pM [125I]-MCH from human MCH2R expressed in CHO-K1 in whole-cell binding assay
Sequence of Melanin-concentrating hormone receptor 2 (Q969V1 whole entry): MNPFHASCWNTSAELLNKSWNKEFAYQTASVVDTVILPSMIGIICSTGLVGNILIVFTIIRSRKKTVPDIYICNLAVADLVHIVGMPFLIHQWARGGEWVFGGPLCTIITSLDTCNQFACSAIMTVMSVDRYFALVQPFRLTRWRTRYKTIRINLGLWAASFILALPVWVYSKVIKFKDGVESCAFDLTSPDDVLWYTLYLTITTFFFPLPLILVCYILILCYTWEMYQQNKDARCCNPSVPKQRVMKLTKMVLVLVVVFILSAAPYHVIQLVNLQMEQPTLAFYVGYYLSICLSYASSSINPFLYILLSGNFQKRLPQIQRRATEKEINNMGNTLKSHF

[8] = target: T4, Muscarinic acetylcholine receptor M2 (Homo sapiens, UniProt P08172); experiment: Inhibitory concentration against muscarinic acetylcholine receptor M2
T4 sequence (P08172 whole entry): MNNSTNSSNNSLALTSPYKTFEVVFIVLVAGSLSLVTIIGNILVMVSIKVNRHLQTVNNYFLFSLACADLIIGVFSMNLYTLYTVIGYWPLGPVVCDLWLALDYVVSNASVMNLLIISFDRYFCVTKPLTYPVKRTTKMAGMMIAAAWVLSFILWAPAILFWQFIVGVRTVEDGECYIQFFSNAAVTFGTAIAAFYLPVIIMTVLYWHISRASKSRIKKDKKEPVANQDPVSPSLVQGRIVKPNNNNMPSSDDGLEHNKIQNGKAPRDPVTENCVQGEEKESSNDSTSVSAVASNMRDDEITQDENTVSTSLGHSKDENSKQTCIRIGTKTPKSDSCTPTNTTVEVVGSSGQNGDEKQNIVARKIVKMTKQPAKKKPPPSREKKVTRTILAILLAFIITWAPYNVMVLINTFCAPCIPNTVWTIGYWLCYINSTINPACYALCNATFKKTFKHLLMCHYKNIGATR

[9] = target: Histamine H1 receptor (Homo sapiens, UniProt P35367); experiment: Inhibitory concentration against histamine H1 receptor
Sequence of Histamine H1 receptor (P35367 whole entry): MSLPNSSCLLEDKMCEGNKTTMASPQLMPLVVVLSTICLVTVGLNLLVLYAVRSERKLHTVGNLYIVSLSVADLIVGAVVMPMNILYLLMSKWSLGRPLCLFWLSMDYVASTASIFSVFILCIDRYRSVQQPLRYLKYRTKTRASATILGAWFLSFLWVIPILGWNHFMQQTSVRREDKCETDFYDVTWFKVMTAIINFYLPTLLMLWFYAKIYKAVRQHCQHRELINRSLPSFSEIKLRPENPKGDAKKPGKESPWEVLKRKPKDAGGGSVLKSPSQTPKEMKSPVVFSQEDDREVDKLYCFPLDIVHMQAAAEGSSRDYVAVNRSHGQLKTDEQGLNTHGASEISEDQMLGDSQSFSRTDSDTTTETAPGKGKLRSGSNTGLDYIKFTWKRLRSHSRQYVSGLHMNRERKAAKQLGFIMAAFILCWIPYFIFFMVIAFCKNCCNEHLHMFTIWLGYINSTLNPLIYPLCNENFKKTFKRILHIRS

[10] = target: 5-hydroxytryptamine receptor 1B (Homo sapiens, UniProt P28222); experiment: Inhibitory concentration against 5-hydroxytryptamine 1B receptor
Sequence of 5-hydroxytryptamine receptor 1B (P28222 whole entry): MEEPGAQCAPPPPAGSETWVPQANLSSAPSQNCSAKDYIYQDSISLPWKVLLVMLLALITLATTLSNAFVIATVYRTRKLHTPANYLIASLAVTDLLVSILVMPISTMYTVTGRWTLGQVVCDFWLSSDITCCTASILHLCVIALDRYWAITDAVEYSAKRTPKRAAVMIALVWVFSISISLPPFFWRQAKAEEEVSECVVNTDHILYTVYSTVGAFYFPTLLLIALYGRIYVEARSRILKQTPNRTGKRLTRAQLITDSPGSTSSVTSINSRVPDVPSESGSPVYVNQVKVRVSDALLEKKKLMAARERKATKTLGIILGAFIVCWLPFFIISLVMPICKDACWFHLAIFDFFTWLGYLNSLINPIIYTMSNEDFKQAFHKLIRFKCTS

[11] = target: D(3) dopamine receptor (Homo sapiens, UniProt P35462); experiment: Inhibitory concentration against dopamine receptor D3
Sequence of D(3) dopamine receptor (P35462 whole entry): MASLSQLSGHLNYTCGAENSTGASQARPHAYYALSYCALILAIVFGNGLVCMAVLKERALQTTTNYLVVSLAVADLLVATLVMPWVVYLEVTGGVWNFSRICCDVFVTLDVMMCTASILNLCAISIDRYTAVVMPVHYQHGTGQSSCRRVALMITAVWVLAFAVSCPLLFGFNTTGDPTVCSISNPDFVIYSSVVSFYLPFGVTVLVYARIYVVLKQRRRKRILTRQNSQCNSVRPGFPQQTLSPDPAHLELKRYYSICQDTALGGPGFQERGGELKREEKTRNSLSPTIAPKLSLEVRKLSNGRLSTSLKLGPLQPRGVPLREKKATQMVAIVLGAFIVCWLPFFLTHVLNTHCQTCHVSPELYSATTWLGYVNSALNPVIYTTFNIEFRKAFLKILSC

[12] = target: 5-hydroxytryptamine receptor 2A (Homo sapiens, UniProt P28223); experiment: Inhibitory concentration against 5-hydroxytryptamine 2A receptor
Sequence of 5-hydroxytryptamine receptor 2A (P28223 whole entry): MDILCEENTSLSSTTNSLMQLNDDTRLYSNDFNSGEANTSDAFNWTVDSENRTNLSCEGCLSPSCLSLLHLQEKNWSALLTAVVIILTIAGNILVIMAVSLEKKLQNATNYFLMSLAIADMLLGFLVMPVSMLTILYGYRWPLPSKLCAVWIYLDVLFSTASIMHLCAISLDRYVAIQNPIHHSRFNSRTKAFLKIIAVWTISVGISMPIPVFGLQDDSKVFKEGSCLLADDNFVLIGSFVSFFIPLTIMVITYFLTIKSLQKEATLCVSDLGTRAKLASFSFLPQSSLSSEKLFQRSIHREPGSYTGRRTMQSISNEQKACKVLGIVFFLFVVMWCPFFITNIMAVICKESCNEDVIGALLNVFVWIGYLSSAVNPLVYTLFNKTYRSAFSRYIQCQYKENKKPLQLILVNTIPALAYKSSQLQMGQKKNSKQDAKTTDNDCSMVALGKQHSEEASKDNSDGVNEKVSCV

[13] = Solubility was determined by addition of 10 mM DMSO solution of test compound to PBS (pH 7) until opalescence
[14] = target: Melanin-concentrating hormone receptor 1 (Homo sapiens, UniProt Q99705); experiment: Displacement of 150p M [125I]MCH from human MCH1R expressed in CHO-K1 cells at 10 uM; assay type: cell-based
Sequence of Melanin-concentrating hormone receptor 1 (Q99705 whole entry): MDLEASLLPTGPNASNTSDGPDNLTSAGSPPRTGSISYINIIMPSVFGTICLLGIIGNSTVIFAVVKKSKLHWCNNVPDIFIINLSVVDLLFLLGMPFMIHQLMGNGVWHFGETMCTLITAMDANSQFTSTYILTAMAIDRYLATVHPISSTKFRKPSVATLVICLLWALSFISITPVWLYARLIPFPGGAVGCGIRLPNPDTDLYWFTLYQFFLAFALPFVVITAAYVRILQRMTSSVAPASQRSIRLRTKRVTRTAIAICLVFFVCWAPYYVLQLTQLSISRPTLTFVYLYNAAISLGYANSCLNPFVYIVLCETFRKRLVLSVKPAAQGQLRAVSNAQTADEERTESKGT

Compound | IC50 [3] | IC50 [7] [µM] | further results
Cc1cc(OCCN(C)C)nc2ccc(NC(=O)COc3ccc(Cl)cc3Cl)cc12 | 2.6 µM and 2.5 µM | 8.7 | IC50 [1]: 0.25 µM; IC50 [2]: 1.7 µM; IC50 [4]: > 10 µM; IC50 [5]: 7.5 µM; IC50 [6]: 0.87 µM; IC50 [8]: 4.5 µM; IC50 [9]: 3.5 µM; IC50 [10]: 0.2 µM; IC50 [11]: 0.0013 µM; IC50 [12]: 0.61 µM
Cc1cc(N2CCNCC2)nc2ccc(NC(=O)/C=C/c3ccc(OC(F)(F)F)cc3)cc12 | 1.1 µM | > 10 | solubility kinetic ([13]; buffer): 25 µM (≈ 11.4 µg/mL)
Cc1cc(N2CCCNCC2)nc2ccc(NC(=O)/C=C/c3ccc(OC(F)(F)F)cc3)cc12 | 1.6 µM |  | 
CCN1CCN(c2cc(C)c3cc(NC(=O)/C=C/c4ccccc4OC(C)C)ccc3n2)CC1 |  |  | inhibition [14]: 41%
Cc1cc(N2CCOCC2)nc2ccc(NC(=O)COc3ccc(Cl)cc3Cl)cc12 |  |  | solubility kinetic ([13]; PBS): 10 µM (≈ 4.46 µg/mL)
Cc1cc(NCCCN(C)C)nc2ccc(NC(=O)COc3ccc(OC(F)(F)F)cc3)cc12 | 4 µM | 7.1 | 
Cc1cc(N2CCNCC2)nc2ccc(NC(=O)COc3ccc(Cl)cc3Cl)cc12 | 2 µM | 3.7 | solubility kinetic ([13]; buffer): 25 µM (≈ 11.1 µg/mL)
CCOc1ccc(/C=C/C(=O)Nc2ccc3nc(N4CCN(C)CC4)cc(C)c3c2)cc1OC |  |  | inhibition [14]: 52%
CCN1CCN(c2cc(C)c3cc(NC(=O)c4ccc(OC)cc4)ccc3n2)CC1 |  |  | inhibition [14]: 40%
Cc1cc(N(C)CCO)nc2ccc(NC(=O)/C=C/c3ccc(OC(F)(F)F)cc3)cc12 | > 10 µM | 6.4 | 
Cc1cc(N(C)CCO)nc2ccc(NC(=O)COc3ccc(Cl)cc3Cl)cc12 | 5.9 µM | > 10 | solubility kinetic ([13]; PBS): 5 µM (≈ 2.17 µg/mL)
Cc1cc(N2CCC(N3CCCC3)CC2)nc2ccc(NC(=O)COc3ccc(OC(F)(F)F)cc3)cc12 |  | 6.3 | 
CCN1CCCC1CNc1cc(C)c2cc(NC(=O)COc3ccc(OC(F)(F)F)cc3)ccc2n1 (stereo not given) | 4.7 µM | > 10 | 
CNCCN(C)c1cc(C)c2cc(NC(=O)COc3ccc(Cl)cc3Cl)ccc2n1 | 0.77 µM |  | solubility kinetic ([13]; buffer): 100 µM (≈ 44.7 µg/mL)
Cc1cc(N2CCN(C)CC2)nc2ccc(NC(=O)COc3ccc(OC(F)(F)F)cc3)cc12 |  |  | solubility kinetic ([13]; PBS): 120 µM (≈ 56.9 µg/mL)
Cc1cc(N2CCN(c3ncccn3)CC2)nc2ccc(NC(=O)COc3ccc(Cl)cc3Cl)cc12 |  |  | inhibition [14]: 41%
Cc1cc(N2CCOCC2)nc2ccc(NC(=O)COc3ccc(OC(F)(F)F)cc3)cc12 | > 10 µM | > 10 | solubility kinetic ([13]; PBS): 25 µM (≈ 11.5 µg/mL)
CC(=O)OCCN(C)c1cc(C)c2cc(NC(=O)COc3ccc(Cl)cc3Cl)ccc2n1 |  | > 10 | 
Cc1cc(N2CC3CC2CN3)nc2ccc(NC(=O)COc3ccc(OC(F)(F)F)cc3)cc12 (stereo not given) |  | 6.8 | solubility kinetic ([13]; PBS): 150 µM (≈ 70.9 µg/mL)
COc1ccc(OC)c(/C=C/C(=O)Nc2ccc3nc(N4CCN(C)CC4)cc(C)c3c2)c1 |  |  | inhibition [14]: 47%
Cc1cc(N2CCN(C)CC2)nc2ccc(NC(=O)COc3ccc(Cl)cc3Cl)cc12 | 0.61 µM | > 10 | solubility kinetic ([13]; buffer): 25 µM (≈ 11.5 µg/mL)
CCN1CCN(c2cc(C)c3cc(NC(=O)c4cc(=O)c5ccccc5o4)ccc3n2)CC1 |  |  | inhibition [14]: 71%
Cc1cc(N2CCC(N)CC2)nc2ccc(NC(=O)COc3ccc(OC(F)(F)F)cc3)cc12 |  | 4.7 | solubility kinetic ([13]; PBS): 150 µM (≈ 71.2 µg/mL)
Cc1cc(NC(C)CN(C)C)nc2ccc(NC(=O)/C=C/c3ccc(OC(F)(F)F)cc3)cc12 (stereo not given) | 18 µM |  | 
Cc1cc(NCCN(C)C)nc2ccc(NC(=O)/C=C/c3ccc(OC(F)(F)F)cc3)cc12 | 5.7 µM | 8.4 | 
Cc1cc(N(C)CCN(C)C)nc2ccc(NC(=O)COc3ccc(Cl)cc3Cl)cc12 |  | 4.5 | solubility kinetic ([13]; PBS): 80 µM (≈ 36.9 µg/mL)
